Published values gathered from unrelated publications.
Target: Tyrosine-protein kinase SYK (SYK, Homo sapiens, UniProt P43405)

SMILES | effect on | mode | method | concentration | quantity | value
COc1ccc2oc(-c3ccc4nc(N)oc4c3)c/c(=N\c3ccccc3NC(=O)CCN)c2c1 | binding |  |  | 1 µM | remaining binding | 96%
CO[C@@H]1[C@H](N(C)C(=O)c2ccccc2)C[C@H]2O[C@]1(C)n1c3ccccc3c3c4c(c5c6ccccc6n2c5c31)C(=O)NC4 | enzyme activity | inhibitor |  | 1 µM | inhibition | 96%
Cc1ccc(NC(=O)c2ccnc(C(F)(F)F)c2)cc1-c1cc(OCCO)nc(N2CCOCC2)c1 | binding |  | competition with immobilised ligand | 1 µM | remaining binding | 100%
C1=C/COCc2cc(ccc2OCCN2CCCC2)Nc2nccc(n2)-c2cccc(c2)COC/1 | cell-free assay |  |  | 0.1 µM | remaining signal | 87%
C[C@H]1CC[C@H](n2c3cnccc3c3cnc(Nc4ccc5c(n4)CCN(C(=O)CO)C5)nc32)CC1 | cell-free assay |  | competition with immobilised ligand | 1 µM | remaining binding | 100%
CC#CC(=O)N1CCC[C@H]1c1nc(-c2ccc(C(=O)Nc3ccccn3)cc2)c2c(N)nccn12 | enzyme activity | inhibitor |  | 1 µM | inhibition | 0%
CC(C)S(=O)(=O)c1ccc2nccc(Nc3ccc4sc(C5CCCC5)nc4c3)c2c1 | enzyme activity | inhibitor |  | 1 µM | activity vs control | 104%
CCCCC(=O)Nc1ccc(-c2ccc3ncn(CCC)c(=O)c3c2)cn1 | binding |  | competition with immobilised ligand | 0.5 µM | remaining binding | 90%
